Source: ChEMBL document CHEMBL1145764, “Nonbenzamidine isoxazoline derivatives as factor Xa inhibitors” (Bioorg Med Chem Lett, 2003)

What was measured:
Prothrombin = Prothrombin (Homo sapiens, UniProt P00734); assay: Inhibitory activity against thrombin using human purified enzyme
How it was run: (§1)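 Human purified enzyme in 0.1 M sodium phosphate buffer with 0.2 M NaCl and 0.5% polyethylene glycol 6000, pH 7.0. Inhibitor tested at eight half-log concentrations from 10 down to 0.00316. Plates read at 405 nm for 30 min. Rates compared with no-inhibitor controls to give % activity, converted to Ki using substrate concentration and Km. Duplicate runs with common internal standards.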

Serine protease 1 = Serine protease 1 (Homo sapiens, UniProt P07477); assay: Inhibitory activity against trypsin using human purified enzyme; how it was run: as §1
Sequence of Serine protease 1 (P07477 whole entry): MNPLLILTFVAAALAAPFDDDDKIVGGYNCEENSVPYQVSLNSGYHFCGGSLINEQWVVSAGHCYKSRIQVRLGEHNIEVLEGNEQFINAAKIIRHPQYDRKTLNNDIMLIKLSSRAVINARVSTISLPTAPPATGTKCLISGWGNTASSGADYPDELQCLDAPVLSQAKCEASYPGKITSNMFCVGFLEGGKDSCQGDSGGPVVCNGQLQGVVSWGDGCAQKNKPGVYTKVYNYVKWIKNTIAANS

Coagulation factor X [1] = biological target: Coagulation factor X (Homo sapiens, UniProt P00742); assay: Inhibitory activity against factor Xa using human purified enzyme.; how it was run: as §1
Sequence of Coagulation factor X (Homo sapiens, UniProt P00742) (P00742 41-179 limits assumed): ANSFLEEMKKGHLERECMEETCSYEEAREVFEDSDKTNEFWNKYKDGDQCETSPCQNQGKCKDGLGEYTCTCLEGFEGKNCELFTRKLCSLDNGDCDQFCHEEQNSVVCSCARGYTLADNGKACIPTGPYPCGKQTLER
Sequence of Coagulation factor X (Homo sapiens, UniProt P00742) (P00742 235-488 limits assumed): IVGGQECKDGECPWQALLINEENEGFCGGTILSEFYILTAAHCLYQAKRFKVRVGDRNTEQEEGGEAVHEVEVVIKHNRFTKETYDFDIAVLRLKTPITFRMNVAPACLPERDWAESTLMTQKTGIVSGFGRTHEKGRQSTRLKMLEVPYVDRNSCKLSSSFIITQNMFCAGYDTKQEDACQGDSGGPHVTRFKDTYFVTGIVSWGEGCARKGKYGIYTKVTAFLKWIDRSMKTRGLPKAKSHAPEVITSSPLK

[2] = Pharmacokinetic profile in terms of half life was determined at a dose of 5 mg/kg administered intravenously in dog; type: ADME, organism-based, Canis lupus familiaris; design: dose 5 mg/kg, route intravenous; details: in vivo, iv
[3] = Pharmacokinetic profile in terms of clearance was determined at a dose of 5 mg/kg administered intravenously in dog; type: ADME, organism-based, Canis lupus familiaris; design: dose 5 mg/kg, route intravenous; details: in vivo, iv
Oryctolagus cuniculus [4] = species: Oryctolagus cuniculus; assay: (§2) Inhibitory concentration required for antithrombotic efficacy in rabbit arterio-venous shunt model; type: functional
Coagulation factor X [5] = biological target: T1, Coagulation factor X (Oryctolagus cuniculus, UniProt O19045); assay: Inhibitory activity against Rabbit factor Xa was determined
T1 sequence (O19045 whole entry): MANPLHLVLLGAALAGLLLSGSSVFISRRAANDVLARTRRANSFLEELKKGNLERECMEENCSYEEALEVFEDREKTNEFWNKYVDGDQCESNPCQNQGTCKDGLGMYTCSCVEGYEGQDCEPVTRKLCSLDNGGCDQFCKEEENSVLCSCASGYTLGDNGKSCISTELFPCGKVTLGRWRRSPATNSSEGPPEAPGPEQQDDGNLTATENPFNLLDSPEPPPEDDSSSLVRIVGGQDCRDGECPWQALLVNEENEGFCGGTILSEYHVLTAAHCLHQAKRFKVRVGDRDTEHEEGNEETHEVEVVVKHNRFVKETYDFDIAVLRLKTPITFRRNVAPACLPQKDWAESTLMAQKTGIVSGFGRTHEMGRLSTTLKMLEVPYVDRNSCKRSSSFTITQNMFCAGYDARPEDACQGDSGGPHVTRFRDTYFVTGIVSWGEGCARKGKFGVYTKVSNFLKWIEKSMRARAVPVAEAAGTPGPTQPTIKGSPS

Oryctolagus cuniculus [6] = species: Oryctolagus cuniculus; assay: as §2; type: functional, organism-based
[7] = Pharmacokinetic profile in terms of half life was determined at a dose of 0.5 mg/kg administered intravenously in dog; type: ADME, organism-based, Canis lupus familiaris; design: dose 0.5 mg/kg, route intravenous; details: in vivo, iv
[8] = Pharmacokinetic profile in terms of clearance was determined at a dose of 0.5 mg/kg administered intravenously in dog; type: ADME, organism-based, Canis lupus familiaris; design: dose 0.5 mg/kg, route intravenous; details: in vivo, iv

COc1ccc(C2=NOC(CNS(C)(=O)=O)(C(=O)Nc3ccc(-c4ccccc4S(N)(=O)=O)cn3)C2)cc1 (centres undefined)
Ki (Prothrombin): > 6300 nM | Ki (Serine protease 1): > 4200 nM | Ki (Coagulation factor X [1]): 10 nM

N=C(N)c1cccc(C2=NOC(Cn3cnnn3)(C(=O)Nc3ccc(-c4ccccc4S(N)(=O)=O)cn3)C2)c1 (centres undefined)
half-life [2]: 1.1 h | clearance [3]: 22 mL/min/kg | ID50 (Oryctolagus cuniculus [4]): 0.032 µM/h/kg | Ki (Coagulation factor X [5]): 0.11 nM

CC1(C(=O)Nc2ccc(-c3ccccc3S(N)(=O)=O)cc2)CC(c2ccc(Cl)c(N)c2)=NO1 (centres undefined)
Ki (Coagulation factor X [1]): 130 nM

CC1(C(=O)Nc2ccc(-c3ccccc3S(N)(=O)=O)cc2)CC(c2cccc(C(=N)N)c2)=NO1 (centres undefined)
Ki (Coagulation factor X [1]): 7.2 nM

CS(=O)(=O)NCC1(C(=O)Nc2ccc(-c3ccccc3S(N)(=O)=O)cn2)CC(c2ccc3onc(N)c3c2)=NO1 (centres undefined)
Ki (Prothrombin): 5200 nM | Ki (Serine protease 1): > 5200 nM | Ki (Coagulation factor X [1]): 4.6 nM

Nc1cc(C2=NOC(Cn3cccn3)(C(=O)Nc3ccc(-c4ccccc4S(N)(=O)=O)cn3)C2)ccc1Cl (racemic)
Ki (Prothrombin): > 21000 nM | Ki (Serine protease 1): > 1600 nM | Ki (Coagulation factor X [1]): 14 nM

NC(=O)NCC1(C(=O)Nc2ccc(-c3ccccc3S(N)(=O)=O)cn2)CC(c2ccc(Cl)c(N)c2)=NO1 (racemic)
Ki (Prothrombin): 9300 nM | Ki (Serine protease 1): > 1600 nM | Ki (Coagulation factor X [1]): 2.5 nM

CC(=O)NCC1(C(=O)Nc2ccc(-c3ccccc3S(N)(=O)=O)cn2)CC(c2ccc(Cl)c(N)c2)=NO1 (racemic)
Ki (Prothrombin): > 21000 nM | Ki (Serine protease 1): > 1600 nM | Ki (Coagulation factor X [1]): 11 nM

Nc1cc(C2=NOC(Cn3cnnn3)(C(=O)Nc3ccc(-c4ccccc4S(N)(=O)=O)cn3)C2)ccc1Cl (racemic)
Ki (Prothrombin): > 21000 nM | Ki (Serine protease 1): > 1600 nM | Ki (Coagulation factor X [1]): 10 nM

Nc1cc(C2=NOC(CNS(=O)(=O)Cc3ccccc3)(C(=O)Nc3ccc(-c4ccccc4S(N)(=O)=O)cn3)C2)ccc1Cl (racemic)
Ki (Prothrombin): 6200 nM | Ki (Serine protease 1): > 4200 nM | Ki (Coagulation factor X [1]): 2.2 nM

Nc1cc(C2=NOC(CNS(=O)(=O)c3ccccc3)(C(=O)Nc3ccc(-c4ccccc4S(N)(=O)=O)cn3)C2)ccc1Cl (racemic)
Ki (Prothrombin): > 21000 nM | Ki (Serine protease 1): > 8000 nM | Ki (Coagulation factor X [1]): 1.7 nM

Nc1cc(C2=NOC(CNS(=O)(=O)CC(F)(F)F)(C(=O)Nc3ccc(-c4ccccc4S(N)(=O)=O)cn3)C2)ccc1Cl (racemic)
Ki (Prothrombin): 6600 nM | Ki (Serine protease 1): > 8000 nM | Ki (Coagulation factor X [1]): 3.3 nM

Nc1cc(C2=NOC(CNS(=O)(=O)c3ccsc3)(C(=O)Nc3ccc(-c4ccccc4S(N)(=O)=O)cn3)C2)ccc1Cl (racemic)
Ki (Prothrombin): > 21000 nM | Ki (Serine protease 1): > 8000 nM | Ki (Coagulation factor X [1]): 1.2 nM

CS(=O)(=O)NCC1(C(=O)Nc2ccc(-c3ccccc3S(N)(=O)=O)cn2)CC(c2ccc(Cl)c(N)c2)=NO1 (racemic)
Ki (Prothrombin): 1300 nM | Ki (Serine protease 1): > 8000 nM | Ki (Coagulation factor X [1]): 1.9 nM

Nc1cc(C2=NOC(Cn3cncn3)(C(=O)Nc3ccc(-c4ccccc4S(N)(=O)=O)cn3)C2)ccc1Cl (racemic)
Ki (Prothrombin): > 21000 nM | Ki (Serine protease 1): > 4200 nM | Ki (Coagulation factor X [1]): 34 nM

Nc1cc(C2=NOC(CNS(N)(=O)=O)(C(=O)Nc3ccc(-c4ccccc4S(N)(=O)=O)cn3)C2)ccc1Cl (racemic)
Ki (Prothrombin): 5900 nM | Ki (Serine protease 1): > 8000 nM | Ki (Coagulation factor X [1]): 5.5 nM

Nc1cc(C2=NOC(CNS(=O)(=O)c3cccnc3)(C(=O)Nc3ccc(-c4ccccc4S(N)(=O)=O)cn3)C2)ccc1Cl (racemic)
Ki (Prothrombin): 17000 nM | Ki (Serine protease 1): > 8000 nM | Ki (Coagulation factor X [1]): 3 nM

Nc1cc(C2=NOC(CNC=O)(C(=O)Nc3ccc(-c4ccccc4S(N)(=O)=O)cn3)C2)ccc1Cl (racemic)
Ki (Prothrombin): 14000 nM | Ki (Serine protease 1): > 8000 nM | Ki (Coagulation factor X [1]): 15 nM

CCCS(=O)(=O)NCC1(C(=O)Nc2ccc(-c3ccccc3S(N)(=O)=O)cn2)CC(c2ccc(Cl)c(N)c2)=NO1 (racemic)
Ki (Prothrombin): 18000 nM | Ki (Serine protease 1): > 8000 nM | Ki (Coagulation factor X [1]): 3.7 nM

CCNC(=O)NCC1(C(=O)Nc2ccc(-c3ccccc3S(N)(=O)=O)cn2)CC(c2ccc(Cl)c(N)c2)=NO1 (racemic)
Ki (Prothrombin): > 6300 nM | Ki (Serine protease 1): > 4200 nM | Ki (Coagulation factor X [1]): 69 nM

Nc1cc(C2=NOC(Cn3cccn3)(C(=O)Nc3ccc(-c4ccccc4S(N)(=O)=O)cn3)C2)ccc1Cl (single isomer, unassigned; (+))
Ki (Prothrombin): > 21000 nM | Ki (Serine protease 1): > 1600 nM | Ki (Coagulation factor X [1]): 1100 nM

NC(=O)NCC1(C(=O)Nc2ccc(-c3ccccc3S(N)(=O)=O)cn2)CC(c2ccc(Cl)c(N)c2)=NO1 (single isomer, unassigned; (+))
Ki (Prothrombin): > 21000 nM | Ki (Serine protease 1): > 6000 nM | Ki (Coagulation factor X [1]): 69 nM

Nc1cc(C2=NOC(Cn3cnnn3)(C(=O)Nc3ccc(-c4ccccc4S(N)(=O)=O)cn3)C2)ccc1Cl (single isomer, unassigned; (+))
Ki (Prothrombin): > 21000 nM | Ki (Serine protease 1): > 1600 nM | Ki (Coagulation factor X [1]): 320 nM

CS(=O)(=O)NCC1(C(=O)Nc2ccc(-c3ccccc3S(N)(=O)=O)cn2)CC(c2ccc(Cl)c(N)c2)=NO1 (single isomer, unassigned; (+))
Ki (Prothrombin): > 21000 nM | Ki (Serine protease 1): > 4200 nM | Ki (Coagulation factor X [1]): 240 nM

Nc1cc(C2=NOC(Cn3cccn3)(C(=O)Nc3ccc(-c4ccccc4S(N)(=O)=O)cn3)C2)ccc1Cl (single isomer, unassigned; (-))
Ki (Prothrombin): > 21000 nM | Ki (Serine protease 1): > 1600 nM | Ki (Coagulation factor X [1]): 15 nM

NC(=O)NCC1(C(=O)Nc2ccc(-c3ccccc3S(N)(=O)=O)cn2)CC(c2ccc(Cl)c(N)c2)=NO1 (single isomer, unassigned; (-))
Ki (Prothrombin): 800 nM | Ki (Serine protease 1): > 1600 nM | ID50 (Oryctolagus cuniculus [6]): 5.5 µmol/kg/h | half-life [7]: 2.32 h | Ki (Coagulation factor X [1]): 2.5 nM | clearance [8]: 7.17 mL/min/kg | Ki (Coagulation factor X [5]): 4.7 nM

CS(=O)(=O)NCC1(C(=O)Nc2ccc(-c3ccccc3S(N)(=O)=O)cn2)CC(c2ccc(Cl)c(N)c2)=NO1 (stereo in doubt)
Ki (Prothrombin): 800 nM | Ki (Serine protease 1): > 8000 nM | half-life [7]: 7.25 h | Ki (Coagulation factor X [1]): 1.5 nM | clearance [8]: 8.83 mL/min/kg | ID50 (Oryctolagus cuniculus [4]): 8 µM/h/kg | Ki (Coagulation factor X [5]): 2.3 nM

Nc1cc(C2=NOC(Cn3cnnn3)(C(=O)Nc3ccc(-c4ccccc4S(N)(=O)=O)cn3)C2)ccc1Cl (stereo in doubt; 20 (-))
Ki (Prothrombin): 19000 nM | Ki (Serine protease 1): > 1600 nM | Ki (Coagulation factor X [1]): 7.1 nM
